Key:
L1210 [1] = assay: Compound was tested for percent increase in life span against L1210 lymphoid leukemia; format: functional, Mus musculus
P388 = assay: Compound was tested for mean survival time of treated mice in days / mean survival time of control mice x 100 against P388 lymphoid leukemia cells; Inactive; format: functional, Mus musculus
L1210 [2] = assay: Compound was tested for the concentration required to inhibit the growth rate of the control L1210 cells by 50%; Value ranges from 2.60-4.71; format: functional; conditions: Mus musculus, read-out: ID50 (the source's name)
L1210 [3] = assay: Compound was tested for its inhibitory activity against L1210 lymphoid leukemia; format: functional, cell-based; conditions: Mus musculus
L1210 [4] = assay: Compound was tested for mean survival time of treated mice in days / mean survival time of control mice x 100 against L1210 lymphoid leukemia cells; format: functional, Mus musculus
How it was run: (§1)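 CD2F1 mice in groups of six received 1 × 10⁵ L1210 lymphoid leukemia cells ip. Dosing was ip, once a day for 5 days, starting 24 h after tumor inoculation, under standard NCI protocol. %T/C = (mean survival time of treated mice in days / mean survival time of controls) × 100. Toxic deaths were excluded from the %T/C calculation.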

L1210 [5] = assay: Antitumor activity against L1210 lymphoid leukemia in CD2F1 mice at a dose of […] measured as difference between estimated tumor burdens before second treatment; format: functional, Mus musculus
L1210 [6] = assay: Antitumor activity against L1210 lymphoid leukemia in CD2F1 mice at a dose of 100 mg/injection and difference between estimated tumor burdens before second treatment; format: functional, Mus musculus
How it was run: (§2)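 CD2F1 mice, in groups of six, received 1 × 10⁵ L1210 cells ip and were dosed ip once daily for 5 days from 24 h after inoculation. Net cell kill is the estimated change in tumor burden from before the first dose to just after the last. It is calculated as (T − C − Rx)/3.32Td, using the tumor doubling time observed in that test and survival after the last treatment.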

L1210 [7] = assay: Antitumor activity against L1210 lymphoid leukemia in CD2F1 mice at a dose of 100 mg/injection measured as difference between estimated tumor burdens before first treatment; format: functional, Mus musculus; how it was run: as §2
L1210 [8] = assay: Ability to inhibit growth of L1210 lymphocyte leukemia cell in culture; format: functional, cell-based; conditions: Mus musculus
L1210 [9] = assay: Antitumor activity against L1210 lymphoid leukemia in CD2F1 mice at a dose of 50 mg/injection measured as difference between estimated tumor burdens before first treatment; format: functional, Mus musculus; how it was run: as §2
L1210 [10] = assay: Antitumor activity against L1210 lymphoid leukemia in CD2F1 mice at a dose of 50 mg/injection measured as difference between estimated tumor burdens before second treatment; format: functional, Mus musculus; how it was run: as §2
L1210 [11] = assay: Antitumor activity against L1210 lymphoid leukemia in CD2F1 mice at 100 mg/injection and measured as mean weight change (days 5 minus 1) of treated mice minus mean weight change of control mice before first treatment was reported; format: functional, Mus musculus
How it was run: (§3)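 CD2F1 mice, in groups of six, were inoculated ip with 1 × 10⁵ L1210 lymphoid leukemia cells. Dosing was ip once daily for 5 days, starting 24 h after inoculation. Toxicity was scored as the mean weight change of treated mice (day 5 minus day 1) minus the mean weight change of control mice.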

L1210 [12] = assay: Antitumor activity against L1210 lymphoid leukemia in CD2F1 mice at 100 mg/injection and measured as mean weight change (days 5 minus 1) of treated mice minus mean weight change of control mice before second treatment was reported; format: functional, Mus musculus; how it was run: as §3
L1210 [13] = assay: Antitumor activity against L1210 lymphoid leukemia in CD2F1 mice at a dose of 200 mg/injection measured as difference between estimated tumor burdens before first treatment; format: functional, Mus musculus; how it was run: as §2
L1210 [14] = assay: Antitumor activity against L1210 lymphoid leukemia in CD2F1 mice at a dose of 25 mg/injection measured as difference between estimated tumor burdens before first treatment; format: functional, Mus musculus; how it was run: as §2
L1210 [15] = assay: Antitumor activity against L1210 lymphoid leukemia in CD2F1 mice at a dose of 25 mg/injection measured as difference between estimated tumor burdens before second treatment; format: functional, Mus musculus; how it was run: as §2
L1210 [16] = assay: Antitumor activity against L1210 lymphoid leukemia in CD2F1 mice at a dose of 300 mg/injection measured as difference between estimated tumor burdens before first treatment; format: functional, Mus musculus; how it was run: as §2
L1210 [17] = assay: Antitumor activity against L1210 lymphoid leukemia in CD2F1 mice at […] and measured as mean weight change (days 5 minus 1) of treated mice minus mean weight change of control mice before second treatment was reported; format: functional, Mus musculus
L1210 [18] = assay: Antitumor activity against L1210 lymphoid leukemia in CD2F1 mice at 200 mg/injection and measured as mean weight change (days 5 minus 1) of treated mice minus mean weight change of control mice before first treatment was reported; format: functional, Mus musculus; how it was run: as §3
L1210 [19] = assay: Antitumor activity against L1210 lymphoid leukemia in CD2F1 mice at 200 mg/injection and measured as mean weight change (days 5 minus 1) of treated mice minus mean weight change of control mice before second treatment was reported; format: functional, Mus musculus; how it was run: as §3
L1210 [20] = assay: Antitumor activity against L1210 lymphoid leukemia in CD2F1 mice at 25 mg/injection and measured as mean weight change (days 5 minus 1) of treated mice minus mean weight change of control mice before first treatment was reported; format: functional, Mus musculus; how it was run: as §3
L1210 [21] = assay: Antitumor activity against L1210 lymphoid leukemia in CD2F1 mice at 25 mg/injection and measured as mean weight change (days 5 minus 1) of treated mice minus mean weight change of control mice before second treatment was reported; format: functional, Mus musculus; how it was run: as §3
L1210 [22] = assay: Antitumor activity against L1210 lymphoid leukemia in CD2F1 mice at 300 mg/injection and mean weight change (days 5 minus 1) of treated mice minus mean weight change of control mice before first treatment was reported; format: functional, Mus musculus; how it was run: as §3
L1210 [23] = assay: Antitumor activity against L1210 lymphoid leukemia in CD2F1 mice at 100 mg/injection and measured as mean survival time of treated mice in days/mean survival time of control mice x 100 before first treatment was reported; format: functional, Mus musculus; how it was run: as §1
L1210 [24] = assay: Antitumor activity against L1210 lymphoid leukemia in CD2F1 mice at 100 mg/injection and measured as mean survival time of treated mice in days/mean survival time of control mice x 100 before second treatment was reported; format: functional, Mus musculus; how it was run: as §1
L1210 [25] = assay: Antitumor activity against L1210 lymphoid leukemia in CD2F1 mice at […] and measured as mean survival time of treated mice in days/mean survival time of control mice x 100 before second treatment was reported; format: functional, Mus musculus
L1210 [26] = assay: Antitumor activity against L1210 lymphoid leukemia in CD2F1 mice at 200 mg/injection and measured as mean survival time of treated mice in days/mean survival time of control mice x 100 before first treatment was reported; format: functional, Mus musculus; how it was run: as §1
L1210 [27] = assay: Antitumor activity against L1210 lymphoid leukemia in CD2F1 mice at 200 mg/injection and measured as mean survival time of treated mice in days/mean survival time of control mice x 100 before second treatment was reported; format: functional, Mus musculus; how it was run: as §1
L1210 [28] = assay: Antitumor activity against L1210 lymphoid leukemia in CD2F1 mice at 25 mg/injection and measured as mean survival time of treated mice in days/mean survival time of control mice x 100 before first treatment was reported; format: functional, Mus musculus; how it was run: as §1
L1210 [29] = assay: Antitumor activity against L1210 lymphoid leukemia in CD2F1 mice at 50 mg/injection and measured as mean weight change (days 5 minus 1) of treated mice minus mean weight change of control mice before first treatment was reported; format: functional, Mus musculus; how it was run: as §3
L1210 [30] = assay: Antitumor activity against L1210 lymphoid leukemia in CD2F1 mice at 50 mg/injection and measured as mean weight change (days 5 minus 1) of treated mice minus mean weight change of control mice before second treatment was reported; format: functional, Mus musculus; how it was run: as §3
L1210 [31] = assay: Antitumor activity against L1210 lymphoid leukemia in CD2F1 mice at 25 mg/injection and measured as mean survival time of treated mice in days/mean survival time of control mice x 100 before second treatment was reported; format: functional, Mus musculus; how it was run: as §1
L1210 [32] = assay: Antitumor activity against L1210 lymphoid leukemia in CD2F1 mice at 300 mg/injection and measured as mean survival time of treated mice in days/mean survival time of control mice x 100 before first treatment was reported; format: functional, Mus musculus; how it was run: as §1
L1210 [33] = assay: Antitumor activity against L1210 lymphoid leukemia in CD2F1 mice at 50 mg/injection and measured as mean survival time of treated mice in days/mean survival time of control mice x 100 before first treatment was reported; format: functional, Mus musculus; how it was run: as §1
L1210 [34] = assay: Antitumor activity against L1210 lymphoid leukemia in CD2F1 mice at 50 mg/injection and measured as mean survival time of treated mice in days/mean survival time of control mice x 100 before second treatment was reported; format: functional, Mus musculus; how it was run: as §1

SMILES: Nc1nc(=O)n([C@H]2C[C@H](O)[C@@H](CO)O2)cc1F
- ILS (L1210 [1]): >161%

SMILES: Nc1ccnc(O)c1F
- T/C (P388): <125%

SMILES: Nc1cc(O)nc(F)c1
- T/C (P388): <125%

SMILES: Nc1cc(O)ncc1F
- T/C (P388): <125%

SMILES: Nc1c(F)c(O)nc(F)c1F
- IC50 (L1210 [2]): 47.1 µM
- T/C (P388): <125%

SMILES: NNc1nc(F)c(F)c(N)c1F
- IC50 (L1210 [2]): 47.1 µM
- T/C (P388): <125%

SMILES: Nc1c(F)cnc(F)c1F
- IC50 (L1210 [2]): 47.1 µM
- T/C (P388): <125%

SMILES: Nc1ccn([C@@H]2O[C@H](CO)[C@@H](O)[C@H]2O)c(=O)c1
- IC50 (L1210 [3]): 17.8 µM

SMILES: CC(=O)Nc1ccn([C@@H]2O[C@H](COC(C)=O)[C@@H](OC(C)=O)[C@H]2OC(C)=O)c(=O)c1F
- IC50 (L1210 [3]): 12.5 µM

SMILES: Nc1ccn([C@H]2C[C@H](O)[C@@H](CO)O2)c(=O)c1F
- T/C (L1210 [4]): <125%

SMILES: Nc1c(F)cn([C@H]2C[C@H](O)[C@@H](CO)O2)c(=O)c1F
- T/C (L1210 [4]): <125%

SMILES: C[C@@]1(n2cc(F)c(N)c(F)c2=O)C[C@H](O)[C@@H](CO)O1
- T/C (L1210 [4]): <125%

SMILES: Nc1c(F)cnc(O)c1F
- IC50 (L1210 [2]): 47.1 µM
- T/C (P388): <125%

SMILES: Nc1c(F)cn(C2O[C@H](CO)[C@@H](O)[C@H]2O)c(=O)c1F (some centres not stated)
- T/C (L1210 [4]): <125%

SMILES: Nc1ccn(C2O[C@H](CO)[C@@H](O)[C@H]2O)c(=O)c1F (some centres not stated)
- Net log kill (L1210 [5]): -0.97
- Net log kill (L1210 [6]): 5.54
- Net log kill (L1210 [7]): 2.93
- IC50 (L1210 [8]): 10.7 µM
- Net log kill (L1210 [9]): 2.2
- Net log kill (L1210 [10]): 3.01
- BWD (L1210 [11]): -3
- BWD (L1210 [12]): -1.3
- Net log kill (L1210 [13]): 3.91
- Net log kill (L1210 [14]): 1.3
- Net log kill (L1210 [15]): 0.78
- Net log kill (L1210 [16]): 5.37
- BWD (L1210 [17]): -0.5
- BWD (L1210 [18]): -4.8
- BWD (L1210 [19]): -3.4
- BWD (L1210 [20]): -1
- BWD (L1210 [21]): -1
- BWD (L1210 [22]): -4.7
- T/C (L1210 [23]): 193%
- T/C (L1210 [24]): 216%
- T/C (L1210 [25]): 136%
- T/C (L1210 [26]): 208%
- T/C (L1210 [27]): 208%
- T/C (L1210 [28]): 169%
- BWD (L1210 [29]): -1.7
- BWD (L1210 [30]): -1.1
- T/C (L1210 [31]): 157%
- T/C (L1210 [32]): 230%
- T/C (L1210 [33]): 182%
- T/C (L1210 [34]): 185%

SMILES: Nc1ncn([C@@H]2O[C@H](CO)[C@@H](O)[C@H]2O)c(=O)n1 [AZACITIDINE]
- IC50 (L1210 [3]): 0.409 µM

SMILES: Nc1ccn([C@@H]2O[C@H](CO)[C@@H](O)[C@@H]2O)c(=O)n1 [CYTARABINE]
- ILS (L1210 [1]): >161%

SMILES: Nc1ncn([C@H]2C[C@H](O)[C@@H](CO)O2)c(=O)n1 [DECITABINE]
- IC50 (L1210 [3]): 0.393 µM

SMILES: Nc1ccn([C@H]2C[C@H](O)[C@@H](CO)O2)c(=O)n1 [DOXECITINE]
- ILS (L1210 [1]): >161%
